Screening results from PubChem.
Compounds with a hit are over-represented: about 2.3% of the library has one in this group of screens.
FLuc inhib CS: counter-screen for luciferase assay inhibitors: firefly luciferase inhibition; P08659; ATPLite firefly luciferase biochemical luminescence, 10 min; inhibition, % at 10 µM; 200,000 tested, 1.5% active;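 active = inhibition above about 50% when tested at 10 µM, limit read from the data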
Target sequence (P08659 whole entry, looked up): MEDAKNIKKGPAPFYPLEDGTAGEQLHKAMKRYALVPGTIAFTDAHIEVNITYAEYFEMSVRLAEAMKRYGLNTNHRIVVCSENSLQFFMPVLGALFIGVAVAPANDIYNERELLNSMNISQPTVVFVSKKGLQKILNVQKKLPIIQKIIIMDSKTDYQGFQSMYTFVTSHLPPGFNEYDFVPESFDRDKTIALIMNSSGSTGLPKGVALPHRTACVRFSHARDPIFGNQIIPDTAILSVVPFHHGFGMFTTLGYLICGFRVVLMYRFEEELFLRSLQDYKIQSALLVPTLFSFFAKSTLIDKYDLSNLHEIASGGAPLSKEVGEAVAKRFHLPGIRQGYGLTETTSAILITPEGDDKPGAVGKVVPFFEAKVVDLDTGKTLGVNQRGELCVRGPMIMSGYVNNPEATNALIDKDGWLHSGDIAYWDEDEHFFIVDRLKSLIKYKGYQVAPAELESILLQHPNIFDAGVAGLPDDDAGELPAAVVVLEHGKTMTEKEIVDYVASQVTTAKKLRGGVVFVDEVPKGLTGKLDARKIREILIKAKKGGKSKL
Diaph inh CS: counter-screen for diaphorase-based assays: diaphorase inhibitors and chemical oxidizers; diaphorase resazurin-to-resorufin fluorescence, NADH, 16 min; bacterial (C. kluyveri) enzyme, not human; inhibition, % at 20 µM; 190,000 tested, 0.69% active;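 active = primary screen inhibition at 20 µM above a set limit, cut at about 50% in these data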
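Assay system: diaphorase enzyme from Clostridium kluyveri; Input: enzyme working solution with 0.14 U/mL diaphorase; Timing: 16 min at room temperature; Technique: resorufin fluorescence, excitation 544 nm, emission 590 nm; Benchmarks: positive control minus NADH, DMSO neutral control.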
G6PDH counter: inhibits Leuconostoc G6PDH, flagging false hits in G6PDH-based assays; Purified L. mesenteroides G6PDH, diaphorase/resazurin coupled fluorescence, 45 min; inhibition, % at 5 µM; 200,000 tested, 0.12% active; in the data active = inhibition above about 50%
FLuc stim CS: affects firefly luciferase, flagging false hits in luciferase stimulation screens; P08659; ATPlite luciferase biochemical, luminescence, 10 min; 0 = ATP-free wells, 1 = DMSO control; activation factor at 10 µM; 200,000 tested, under 10 active;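 active = luciferase activation factor, scaled between plate controls, of at least 2 with compound at 10 µM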
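System: luciferase plus luciferin reagent, cell-free; medium: PBS as buffer for the ATP substrate; dosing: test compounds dosed from 2 mM stocks in 100% DMSO; timing: 10 min post-reagent at room temperature; measured by: luminescence measurement of luciferase light output; evaluation: luciferase activation, seen as luminescence increase over controls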
Diaphorase act: counter-screen for diaphorase-based assays: diaphorase activators and chemical reducers; Diaphorase/resazurin coupled assay, resorufin fluorescence, 16 min; active compounds read high; 1 = vehicle wells, 0 = NADH-free wells; activation factor at 20 µM; 190,000 tested, 0.005% active; AID 1229;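 active = diaphorase activity raised at least twofold by the compound at 20 µM; inactive = activation factor below 2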
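Material: Purified diaphorase enzyme from Clostridium kluyveri | Buffer or medium: 50 mM HEPES pH 7.4 with 4.542 mM MgCl2, 0.005% Tween 20 | Times: 16 min enzyme reaction, ambient temperature | Signal: Red resorufin fluorescence at 544/590 nm excitation/emission | Measure: Increased resorufin signal from activators or reducing compounds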
Numbers stand for hits; n = inactive.

SMILES	FLuc inhib CS	Diaph inh CS	G6PDH counter	FLuc stim CS	Diaphorase act
O=c1cc(-c2ccc(O)c(O)c2)oc2c(C3O[C@H](CO)[C@@H](O)[C@H](O)[C@H]3O)c(O)cc(O)c12 (some centres not stated)	n	n	n	n	n
O=C(CSC1=NC(=O)C(c2ccccc2)C(=O)N1)Nc1ccccc1[N+](=O)[O-] (configuration not stated)	n	n	n	n	n
Cc1ccc(C)c(N2CCN(C(=O)c3ccc(CSc4nc5ccncc5[nH]4)cc3)CC2)c1	n	n	n	n	n
O=C(CSC(=S)N1CCCCC1)c1ccccc1	76	n	n	n	n
COc1cccc(C(=O)O/N=C2\CCS(=O)(=O)c3sccc32)c1	59.5	n	n	n	n
O=C(c1ccc(CSc2nc3ccncc3[nH]2)cc1)N1CCCCC1	68	n	n	n	n
Cc1ccc(Nc2nc3c(c(=O)[nH]c(=O)n3C)n2Cc2ccc(F)cc2)cc1	n	n	n	n	n
N#Cc1cc2c(nc1SCc1cccc(Cl)c1)CCCCC2	n	n	n	n	n
O=C(Nc1ccc(N2CCCCC2)cc1)c1ccc2c(c1)OCCO2	65	n	n	n	n
Cn1c(CNc2nc3ccccc3n2C)nc2ccccc21	n	n	n	n	n
CCc1ccc(N=C2N=C(N)c3ccccc32)cc1	92	n	n	n	n
Cc1ccccc1/C(N)=N/OC(=O)c1cccs1	69	n	n	n	n
O=C1CN(c2nc(-c3cccnc3)nc3sc4c(c23)CCCC4)CCN1	n	n	n	n	n
CC(C)(C)NC(=O)CN1CCN(C(=O)CCl)CC1	n	n	n	n	n
CCOC(=O)c1c(CCl)nc2ccccc2c1C	n	n	n	n	n
O=C(C1CCCC1)N1CCN=C1SCc1cccc([N+](=O)[O-])c1	n	n	n	n	n
CCOc1ccc(-c2nc(-c3cccnc3)no2)cc1	71	n	n	n	n
CC(C(=O)O)c1ccc(N2Cc3ccccc3C2=O)cc1 (configuration not stated)	62	n	n	n	n
COC(=O)Cn1nc(-c2ccc(C)cc2)c2ccccc2c1=O	n	n	n	n	n
O=C(NCCc1cccs1)c1ccc(Cl)c(Cl)c1	n	n	n	n	n
O=C(Nc1ccccc1)ON=C1CCCC1	n	n	n	n	n
CS(=O)(=O)N1CCC(C(=O)Nc2cc(Cl)cc(Cl)c2)CC1	n	n	n	n	n
CCCN(CCC)CCNc1c(N2CCN(C(=O)OCC)CC2)c(=O)c1=O	n	n	n	n	n
CCCCN1C(C)=CC(=C2C(=O)c3ccccc3C2=O)C=C1C	77.3	n	n	n	n
Cc1ccc(OC/C(=N\O)C(C)(C)C)c([N+](=O)[O-])c1	n	n	n	n	n
SMILES	FLuc inhib CS	Diaph inh CS	G6PDH counter	FLuc stim CS	Diaphorase act
Cc1ccc(N/N=C/c2c(O)cc(C)oc2=O)cc1	68	n	n	n	n
O=C(O)c1cccc(N/N=C/c2sc(N3CCOCC3)nc2-c2ccccc2)c1	59.5	n	n	n	n
CCOC(=O)c1c(C)nc2c3ccccc3ccn12	54	n	n	n	n
O=C(NN=C1CCCCCCCCCCC1)c1cccnc1	n	n	n	n	n
N#C/C(=C\c1ccc(-c2ccc(C(=O)O)cc2)o1)c1nc2ccccc2[nH]1	n	65	n	n	n
COc1ccc(N(CC(=O)NCCC2=CCCCC2)S(=O)(=O)c2ccc(C)cc2)cc1	n	n	n	n	n
O=C(/C=C/c1ccccc1)Nc1scc(-c2ccccc2)c1C(=O)O	74	n	n	n	n
O=[N+]([O-])c1ccccc1/C=C/C=N/n1c(-c2ccco2)n[nH]c1=S	n	81	n	n	n
